Assay [1] relates to Cunninghamella bertholletiae. Briefly: Antifungal activity against Cunninghamella bertholletiae UTHSC 04-2581 after 24 hrs by broth microdilution method. Format: functional. The note with it: UTHSC 04-2581, 24 h. In outline:
(§1)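 CLSI broth microdilution for filamentous fungi. Isolates were stored at −80°C and subcultured on potato dextrose agar at 35°C. MICs were read after 24 h. […] The QC strain was Paecilomyces variotii ATCC 36257.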

Assay [2] concerns Cunninghamella bertholletiae. Briefly: Antifungal activity against Cunninghamella bertholletiae UTHSC 05-2275 after 24 hrs by broth microdilution method. Format: functional. To be noted: UTHSC 05-2275, 24 h. In outline:
as §1

Assay [3] relates to Cunninghamella bertholletiae. Put plainly: Antifungal activity against Cunninghamella bertholletiae UTHSC 03-2241 after 24 hrs by broth microdilution method. The assay is classed as functional. To be noted: UTHSC 03-2241, 24 h. The method in brief:
as §1

A short description of assay [4]: Antifungal activity against Cunninghamella echinulata FMR 10974 after 24 hrs by broth microdilution method. Format: functional. In outline:
as §1

A short description of assay [5]: Antifungal activity against Cunninghamella echinulata UTHSC 03-3725 after 24 hrs by broth microdilution method. Format: functional. In outline:
as §1

Assay [6] can be described thus: Antifungal activity against Cunninghamella echinulata FMR 10973 after 24 hrs by broth microdilution method. Format: functional. The method in brief:
as §1

In assay [7] the test system is Cunninghamella bertholletiae. Put plainly: Antifungal activity against Cunninghamella bertholletiae UTHSC 06-1945 after 24 hrs by broth microdilution method. The assay is classed as functional. The note with it: UTHSC 06-1945, 24 h. In outline:
as §1

Assay [8] can be described thus: Antifungal activity against Cunninghamella echinulata UTHSC 01-2298 after 24 hrs by broth microdilution method. The assay is classed as functional. In outline:
as §1

The subject of assay [9] is Cunninghamella bertholletiae. Briefly: Antifungal activity against Cunninghamella bertholletiae UTHSC 05-2275 infected in neutropenic OF1 mouse assessed as increase in mouse survival rate at 25 mg/kg, po bid administered 1 day after infection for 7 days relative to untreated control.
For assay [10], the system named is Cunninghamella bertholletiae. Briefly: Antifungal activity against Cunninghamella bertholletiae UTHSC 05-2275 infected in diabetic OF1 mouse assessed as increase in mouse survival rate at 25 mg/kg, po bid administered 1 day after infection for 7 days relative to untreated control. The assay is classed as functional, organism-based. Further details: dose 25 mg/kg. The method in brief: (§2)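 Male OF1 mice were made diabetic with streptozocin 210 mg/kg i.p. Diabetes was confirmed by blood glucose >250 mg/dl at day 10. Challenge was 1 × 10⁵ CFU in 0.2 ml saline i.v. (tail vein), with ceftazidime 5 mg/day s.c. on days 1–7. Treatment began 1 day after challenge for 7 days. There were 10 mice/group, checked daily for 20 days. Kaplan-Meier analysis with log-rank comparison.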

In assay [11] the test system is Cunninghamella bertholletiae. Briefly: Antifungal activity against Cunninghamella bertholletiae UTHSC 05-2275 infected in diabetic OF1 mouse assessed as increase in mouse survival rate at 50 mg/kg, po bid administered 1 day after infection for 7 days relative to untreated control. The assay is classed as functional, organism-based. More on the design: dose 50 mg/kg. The method in brief: as §2

In assay [12] the test system is Cunninghamella bertholletiae. Briefly: Antifungal activity against Cunninghamella bertholletiae UTHSC 05-2275 infected in neutropenic OF1 mouse assessed as decreased fungal load in kidney at 25 mg/kg, po bid administered 1 day post infection measured after 4 to 5 days relative to untreated control. Format: functional, organism-based. Further details: dose 25 mg/kg. The method in brief:
(§3)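 Neutropenic male OF1 mice (cyclophosphamide 200 mg/kg i.p. + 5-fluorouracil 150 mg/kg i.v., day −1) were infected i.v. with 1 × 10⁴ CFU. Ten mice per group were treated from day 1 and killed by CO₂ on day 5, or on day 4 if moribund. Half of each brain, lung and kidney was homogenized in 1 ml saline. Ten-fold dilutions were plated on PDA for 24 h at 35°C and counted as log₁₀ CFU/g.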

For assay [13], the system named is Cunninghamella bertholletiae. Put plainly: Antifungal activity against Cunninghamella bertholletiae UTHSC 05-2275 infected in neutropenic OF1 mouse assessed as decreased fungal load in lung at 25 mg/kg, po bid administered 1 day post infection measured after 4 to 5 days relative to untreated control. Format: functional, organism-based. Further details: dose 25 mg/kg. The method in brief:
as §3

The subject of assay [14] is Cunninghamella bertholletiae. Briefly: Antifungal activity against Cunninghamella bertholletiae UTHSC 05-2275 infected in neutropenic OF1 mouse assessed as decreased fungal load in kidney at 50 mg/kg, po bid administered 1 day post infection measured after 4 to 5 days relative to untreated control. The assay is classed as functional, organism-based. Further details: dose 50 mg/kg. In outline:
as §3

For assay [15], the system named is Cunninghamella bertholletiae. Briefly: Antifungal activity against Cunninghamella bertholletiae FMR-9598 after 24 hrs by broth microdilution method. To be noted: FMR-9598, 24 h. The assay is classed as functional. The method in brief:
as §1

The subject of assay [16] is Cunninghamella bertholletiae. Briefly: Antifungal activity against Cunninghamella bertholletiae UTHSC 05-2275 infected in neutropenic OF1 mouse assessed as decreased fungal load in lung at 50 mg/kg, po bid administered 1 day post infection measured after 4 to 5 days relative to untreated control. Format: functional, organism-based. Further details: dose 50 mg/kg. In outline: as §3

The test system of assay [17] is Cunninghamella bertholletiae. Briefly: Antifungal activity against Cunninghamella bertholletiae UTSCH 05-2275 infected in diabetic OF1 mouse assessed as decreased fungal load in kidney at 50 mg/kg, po bid administered 1 day post infection measured after 4 to 5 days relative to untreated control. The assay is classed as functional, organism-based. Further details: dose 50 mg/kg. The method in brief: (§4)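 Diabetic OF1 mice (streptozocin 210 mg/kg i.p.; glucose >250 mg/dl) were infected i.v. with 1 × 10⁵ CFU, with ceftazidime cover. Ten per group were treated from day 1 and killed day 5, or day 4 if moribund. Half-organ homogenates (brain, lung, kidney) in 1 ml saline were serially diluted 10-fold on PDA, incubated 24 h at 35°C, and reported as log₁₀ CFU/g tissue.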

The test system of assay [18] is Cunninghamella bertholletiae. Briefly: Antifungal activity against Cunninghamella bertholletiae UTSCH 05-2275 infected in diabetic OF1 mouse assessed as decreased fungal load in lung at 50 mg/kg, po bid administered 1 day post infection measured after 4 to 5 days relative to untreated control. The assay is classed as functional, organism-based. Further details: dose 50 mg/kg. The method in brief: as §4

For assay [19], the system named is Cunninghamella bertholletiae. Briefly: Antifungal activity against Cunninghamella bertholletiae UTHSC 05-2275 infected in neutropenic OF1 mouse assessed as increase in mouse survival rate at 50 mg/kg, po bid administered 1 day after infection for 7 days relative to untreated control. Format: functional, organism-based. Further details: dose 50 mg/kg. In outline:
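Male OF1 mice (~30 g) were made neutropenic with cyclophosphamide 200 mg/kg i.p. plus 5-fluorouracil 150 mg/kg i.v. 1 day before challenge. Challenge was 1 × 10⁴ CFU sporangiospores in 0.2 ml saline via the lateral tail vein. Mice got ceftazidime 5 mg/day s.c. on days 1–7. Dosing started 24 h post-challenge for 7 days. There were 10 mice/group, observed daily for 20 days. Kaplan-Meier analysis with log-rank test.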

Values after ≈ are worked out from the molar mass of the structure shown. Active and inactive are the calls of the source. The calls are words filed in the database; no cut-off is given here.

The results in this text go back to ChEMBL document CHEMBL1671756, “In vitro and in vivo antifungal susceptibilities of the Mucoralean fungus Cunninghamella” (2010).

With `CCC(C)n1ncn(-c2ccc(N3CCN(c4ccc(OCC5COC(Cn6cncn6)(c6ccc(Cl)cc6Cl)O5)cc4)CC3)cc2)c1=O` (stereo not given) [ITRACONAZOLE], the minimal inhibitory concentration (MIC) was 1 µg/mL (≈ 1.42 µM) in assay [1]; 2 µg/mL (≈ 2.83 µM) in assay [2]; 1 µg/mL (≈ 1.42 µM) in assay [3]; above 16 µg/mL in assay [4]; 2 µg/mL (≈ 2.83 µM) in assay [5]; above 16 µg/mL in assay [6]. Besides, the MIC in [7] was 2 µg/mL (≈ 2.83 µM); in assay [8] it was above 16 µg/mL; in assay [15], 8 µg/mL (≈ 11.3 µM). Further, the outcome in [9], in assay [10], in assay [12], in [14] and in assay [17] was inactive. The outcome in [11], in assay [13], in assay [16], in [18] and in [19] was Active.

With `C[C@@H](c1nc(-c2ccc(C#N)cc2)cs1)[C@](O)(Cn1cncn1)c1ccc(F)cc1F` [RAVUCONAZOLE], the minimum inhibitory concentration (MIC) in [1], in [2], in assay [3], in assay [4], in assay [5] and in [6] was above 16 µg/mL in each case. The minimal inhibitory concentration (MIC) in assay [7], in assay [8] and in assay [15] was above 16 µg/mL in each case.

Regarding `C[C@@H](c1ncncc1F)[C@](O)(Cn1cncn1)c1ccc(F)cc1F` [VORICONAZOLE], the MIC was 16 µg/mL (≈ 45.8 µM) in [1]; 16 µg/mL (≈ 45.8 µM) in assay [2]; 8 µg/mL (≈ 22.9 µM) in assay [3]; above 16 µg/mL in assay [4]; above 16 µg/mL in [5]; above 16 µg/mL in assay [6]. Moreover, the MIC was 16 µg/mL (≈ 45.8 µM) in assay [7], above 16 µg/mL in assay [8] and above 16 µg/mL in assay [15].

Turning to `CC[C@H](C)C[C@H](C)CCCCCCCCC(=O)N[C@H]1C[C@@H](O)[C@@H](NCCN)NC(=O)[C@@H]2[C@@H](O)CCN2C(=O)[C@H]([C@H](O)CCN)NC(=O)[C@H]([C@H](O)[C@@H](O)c2ccc(O)cc2)NC(=O)[C@@H]2C[C@@H](O)CN2C(=O)[C@H]([C@@H](C)O)NC1=O` [CASPOFUNGIN], the minimum inhibitory concentration (MIC) in assay [1], in [2], in [3], in [4], in assay [5] and in [6] was above 16 µg/mL throughout. The MIC in assay [7], in assay [8] and in assay [15] was above 16 µg/mL each time.

For `CN(C/C=C/C#CC(C)(C)C)Cc1cccc2ccccc12` [TERBINAFINE], the MIC turned out to be 0.03 µg/mL (≈ 0.103 µM) in assay [1]; 0.06 µg/mL (≈ 0.206 µM) in assay [2]; 0.03 µg/mL (≈ 0.103 µM) in assay [3]; 0.06 µg/mL (≈ 0.206 µM) in [4]; 0.03 µg/mL (≈ 0.103 µM) in assay [5]; 0.06 µg/mL (≈ 0.206 µM) in assay [6]. The minimum inhibitory concentration (MIC) in assay [7] was found to be 0.03 µg/mL (≈ 0.103 µM); in [8], 0.06 µg/mL (≈ 0.206 µM); in [15] it was 0.06 µg/mL (≈ 0.206 µM).
